Like-named read-outs stand apart in the source and are kept apart here. Marks after values point to notes of the source that are not given here.
Experiments:
[1] = test system: [125I]epibatidine binding sites (β2*- and β4*-nAChR); design: species or system C57BL/6J mice; settings: inferior colliculus, wild-type
[2] = target: β4*-nAChR (Mus musculus, UniProt Q8R493+Q8R4G9); test: biochemical; type: binding, C57BL/6J mice; settings: read-out: [125I]epibatidine (β2 -/-) Ki; inferior colliculi, β2-/- mice; 200 pM ligand
Chain of β4*-nAChR (Q8R493 21-495): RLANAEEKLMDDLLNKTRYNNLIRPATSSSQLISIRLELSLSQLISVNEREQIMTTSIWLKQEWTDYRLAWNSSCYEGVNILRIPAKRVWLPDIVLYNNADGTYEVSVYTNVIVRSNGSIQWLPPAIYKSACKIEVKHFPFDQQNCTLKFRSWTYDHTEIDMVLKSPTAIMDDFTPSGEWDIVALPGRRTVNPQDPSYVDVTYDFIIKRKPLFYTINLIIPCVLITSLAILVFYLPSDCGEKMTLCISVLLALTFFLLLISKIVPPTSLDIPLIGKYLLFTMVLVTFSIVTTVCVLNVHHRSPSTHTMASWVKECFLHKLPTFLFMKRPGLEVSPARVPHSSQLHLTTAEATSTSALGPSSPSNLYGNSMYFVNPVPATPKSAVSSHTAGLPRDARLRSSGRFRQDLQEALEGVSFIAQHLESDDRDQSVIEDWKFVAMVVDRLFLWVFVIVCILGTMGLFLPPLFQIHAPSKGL
Chain of β4*-nAChR (Q8R4G9 26-499): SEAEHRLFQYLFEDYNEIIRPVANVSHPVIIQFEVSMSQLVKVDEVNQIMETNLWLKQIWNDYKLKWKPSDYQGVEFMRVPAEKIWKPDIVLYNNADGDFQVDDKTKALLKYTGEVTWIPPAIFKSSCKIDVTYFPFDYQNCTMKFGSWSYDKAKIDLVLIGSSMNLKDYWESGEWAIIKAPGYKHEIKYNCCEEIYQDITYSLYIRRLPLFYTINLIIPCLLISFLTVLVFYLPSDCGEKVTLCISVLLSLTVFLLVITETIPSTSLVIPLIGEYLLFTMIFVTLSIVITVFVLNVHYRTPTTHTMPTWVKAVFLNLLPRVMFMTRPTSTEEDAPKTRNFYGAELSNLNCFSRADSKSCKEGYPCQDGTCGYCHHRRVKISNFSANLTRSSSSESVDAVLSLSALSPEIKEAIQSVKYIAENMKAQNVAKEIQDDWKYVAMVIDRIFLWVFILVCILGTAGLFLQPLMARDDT

[3] = test system: β2 null mutant mice; test: 3-IC-induced hypothermia in β2 null mutant and wild-type mice; type: in vivo, mouse; settings: 0.2 mg/kg ip
How it was run: (§1)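 Null mutants were backcrossed onto C57BL/6J for at least 10 generations, genotyped from tail DNA, and compared with wild-type mice (β2-/- n = 5; β4-/- n = 5). Test compound was given at 0.2 mg/kg IP in 10 µl/g body weight. Rectal temperature was taken every 5 minutes with a peanut-oil-lubricated probe inserted 1.5 cm. Data are mean ± SEM, analysed by repeated-measures ANOVA (time × genotype).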

[4] = test system: β4 null mutant mice; test: 3-IC-induced hypothermia in β4 null mutant and wild-type mice; type: in vivo, mouse; settings: 0.2 mg/kg ip
How it was run: as §1

[5] = test system: DBA/2J mice; test: Chronic intravenous 3-IC infusion and tolerance test; type: in vivo, mouse
[6] = test system: cytisine-sensitive [125I]epibatidine binding sites; type: in vivo, DBA/2J mice; settings: for Cytisine-sensitive [125I]epibatidine binding: 3-IC 0.2 mg/kg/h iv 7 days; for Cytisine-sensitive [125I]epibatidine binding % change: 3-IC 0.2 mg/kg/h iv 7 days vs saline
[7] = test system: cytisine-resistant [125I]epibatidine binding sites; settings: for Cytisine-resistant [125I]epibatidine binding: 3-IC 0.2 mg/kg/h iv 7 days; for Cytisine-resistant [125I]epibatidine binding % change: 3-IC 0.2 mg/kg/h iv 7 days vs saline
[8] = target: α7* receptors; settings: read-out: Ki α7* receptors in rat brain; ref Abin-Carriquiry et al., 2006; cited from earlier work
[9] = target: human α4β2; settings: read-out: Ki human α4β2; expressed in Xenopus oocytes; ref Slater et al., 2003; cited from earlier work
[10] = test system: [3H]noradrenaline release; settings: read-out: EC50 [3H]noradrenaline release; rat hippocampal slices; ref Abin-Carriquiry et al., 2006; cited from earlier work
[11] = dorsolateral geniculate nucleus
[12] = superior colliculus (optic nerve)
[13] = superior colliculus (sup. gray)

O=c1c(I)ccc2n1C[C@@H]1CNC[C@H]2C1 [3-IC, 3-iodocytisine]
difference in affinity for the two [125I]epibatidine binding sites [1]: 1.6 fold | Ki [2]: 0.00025 ± 4e-05 µM | maximal 3-IC induced hypothermia (decrease of temperature) ([3]; β2+/+ mice): 9.8 ± 0.76 °C | maximal 3-IC induced hypothermia (decrease of temperature) ([3]; β2-/- mice): 8.4 ± 1 °C | maximal hypothermia ([4]; β4+/+ mice): 7.9 ± 0.3 °C | maximal hypothermia ([4]; β4-/- mice): 2.9 ± 0.4 °C | tolerance after chronic infusion ([5]; 0.2 mg/kg/h iv 7 days): did not elicit tolerance | decrease of body temperature during infusion ([5]; after 24 hours of continuous intravenous infusion of 0.5 mg/kg/h): 13 ± 0.3 °C | infusion doses that elicited tremors ([5]; continuous intravenous infusion): higher than 0.2 mg/kg/h | Cytisine-sensitive [125I]epibatidine binding ([6]; anterior olfactory nucleus): 16.1 ± 1.4 fmol/mg | Cytisine-sensitive [125I]epibatidine binding % change ([6]; anterior olfactory nucleus): 53.5% | Cytisine-sensitive [125I]epibatidine binding ([6]; anteromedial thalamic nucleus): 50.3 ± 4.0 fmol/mg | Cytisine-sensitive [125I]epibatidine binding % change ([6]; anteromedial thalamic nucleus): -0.8% | Cytisine-sensitive [125I]epibatidine binding ([6]; caudate putamen): 20.3 ± 1.9 fmol/mg | Cytisine-sensitive [125I]epibatidine binding % change ([6]; caudate putamen): 68.3 * % | Cytisine-sensitive [125I]epibatidine binding ([6]; cingulate cortex): 23.6 ± 1.5 fmol/mg | Cytisine-sensitive [125I]epibatidine binding % change ([6]; cingulate cortex): 42.0% | Cytisine-sensitive [125I]epibatidine binding ([6]; dentate gyrus (granular layer)): 12.3 ± 0.6 fmol/mg | Cytisine-sensitive [125I]epibatidine binding % change ([6]; dentate gyrus (granular layer)): 46.8 * % | Cytisine-sensitive [125I]epibatidine binding [6, 11]: 70.7 ± 3.9 fmol/mg | Cytisine-sensitive [125I]epibatidine binding % change [6, 11]: 9.7% | Cytisine-sensitive [125I]epibatidine binding ([6]; dorsomedial thalamic nucleus): 52.9 ± 5.2 fmol/mg | Cytisine-sensitive [125I]epibatidine binding % change ([6]; dorsomedial thalamic nucleus): -4.5% | Cytisine-sensitive [125I]epibatidine binding ([6]; fasciculus retroflexus): 40.2 ± 4.0 fmol/mg | Cytisine-sensitive [125I]epibatidine binding % change ([6]; fasciculus retroflexus): 1.0% | Cytisine-sensitive [125I]epibatidine binding ([6]; hippocampus (CA1-3)): 9.0 ± 0.2 fmol/mg | Cytisine-sensitive [125I]epibatidine binding % change ([6]; hippocampus (CA1-3)): 56.3 *** % | Cytisine-sensitive [125I]epibatidine binding ([6]; inferior colliculus (central)): 12.2 ± 2.5 fmol/mg | Cytisine-sensitive [125I]epibatidine binding % change ([6]; inferior colliculus (central)): 97.2 * % | Cytisine-sensitive [125I]epibatidine binding ([6]; inferior colliculus (dorsal)): 22.8 ± 2.1 fmol/mg | Cytisine-sensitive [125I]epibatidine binding % change ([6]; inferior colliculus (dorsal)): 68.7 * % | Cytisine-sensitive [125I]epibatidine binding ([6]; inferior colliculus (external)): 16.8 ± 2.1 fmol/mg | Cytisine-sensitive [125I]epibatidine binding % change ([6]; inferior colliculus (external)): 88.9 * % | Cytisine-sensitive [125I]epibatidine binding ([6]; interpeduncular nucleus): 194.7 ± 42.8 fmol/mg | Cytisine-sensitive [125I]epibatidine binding % change ([6]; interpeduncular nucleus): -0.6% | Cytisine-sensitive [125I]epibatidine binding ([6]; medial geniculate nucleus): 49.4 ± 8.2 fmol/mg | Cytisine-sensitive [125I]epibatidine binding % change ([6]; medial geniculate nucleus): 27.2% | Cytisine-sensitive [125I]epibatidine binding ([6]; medial habenula): 171.3 ± 36.4 fmol/mg | Cytisine-sensitive [125I]epibatidine binding % change ([6]; medial habenula): 52.6% | Cytisine-sensitive [125I]epibatidine binding ([6]; nucleus accumbens): 15.9 ± 2.1 fmol/mg | Cytisine-sensitive [125I]epibatidine binding % change ([6]; nucleus accumbens): 91.8 * % | Cytisine-sensitive [125I]epibatidine binding ([6]; olfactory tubercle): 14.5 ± 1.6 fmol/mg | Cytisine-sensitive [125I]epibatidine binding % change ([6]; olfactory tubercle): 83.5 * % | Cytisine-sensitive [125I]epibatidine binding ([6]; optic tract): 15.1 ± 2.9 fmol/mg | Cytisine-sensitive [125I]epibatidine binding % change ([6]; optic tract): 126.2% | Cytisine-sensitive [125I]epibatidine binding % change ([6]; optic tract, listed as 3-iodocytisine): 126.2 * % | Cytisine-sensitive [125I]epibatidine binding ([6]; parietal cortex (layers 1-3)): 9.1 ± 1.0 fmol/mg | Cytisine-sensitive [125I]epibatidine binding % change ([6]; parietal cortex (layers 1-3)): 71.7 * % | Cytisine-sensitive [125I]epibatidine binding ([6]; parietal cortex (layers 4-6)): 19.0 ± 1.6 fmol/mg | Cytisine-sensitive [125I]epibatidine binding % change ([6]; parietal cortex (layers 4-6)): 79.7 * % | Cytisine-sensitive [125I]epibatidine binding ([6]; retrosplenial Cortex): 26.6 ± 2.7 fmol/mg | Cytisine-sensitive [125I]epibatidine binding % change ([6]; retrosplenial Cortex): 35.6% | Cytisine-sensitive [125I]epibatidine binding ([6]; subiculum): 41.7 ± 3.8 fmol/mg | Cytisine-sensitive [125I]epibatidine binding % change ([6]; subiculum): 27.8% | Cytisine-sensitive [125I]epibatidine binding ([6]; substantia nigra): 43.6 ± 7.3 fmol/mg | Cytisine-sensitive [125I]epibatidine binding % change ([6]; substantia nigra): 38.0% | Cytisine-sensitive [125I]epibatidine binding [6, 12]: 47.3 ± 2.2 fmol/mg | Cytisine-sensitive [125I]epibatidine binding % change [6, 12]: 60.6 *** % | Cytisine-sensitive [125I]epibatidine binding [6, 13]: 51.2 ± 4.4 fmol/mg | Cytisine-sensitive [125I]epibatidine binding % change [6, 13]: 50.2 ** % | Cytisine-sensitive [125I]epibatidine binding ([6]; ventral tegmental area): 25.1 ± 1.5 fmol/mg | Cytisine-sensitive [125I]epibatidine binding % change ([6]; ventral tegmental area): 45.2% | Cytisine-sensitive [125I]epibatidine binding % change ([6]; ventral tegmental area, listed as 3-iodocytisine): 45.2 * % | Cytisine-sensitive [125I]epibatidine binding ([6]; ventromedial thalamic nucleus): 50.7 ± 1.5 fmol/mg | Cytisine-sensitive [125I]epibatidine binding % change ([6]; ventromedial thalamic nucleus): -0.8% | Cytisine-sensitive [125I]epibatidine binding ([6]; zona incerta): 13.7 ± 1.2 fmol/mg | Cytisine-sensitive [125I]epibatidine binding % change ([6]; zona incerta): 55.3 * % | Cytisine-resistant [125I]epibatidine binding ([7]; anterior olfactory nucleus): 13.27 ± 2.48 fmol/mg | Cytisine-resistant [125I]epibatidine binding ([7]; anteromedial thalamic nucleus): 3.97 ± 0.25 fmol/mg | Cytisine-resistant [125I]epibatidine binding % change ([7]; anteromedial thalamic nucleus): 22.0% | cytisine-resistant [125I]epibatidine sites after chronic treatment ([7]; autoradiography, 0.2 mg/kg/h iv 7 days): not affected | Cytisine-resistant [125I]epibatidine binding ([7]; caudate putamen): 2.39 ± 0.29 fmol/mg | Cytisine-resistant [125I]epibatidine binding % change ([7]; caudate putamen): 18.2% | Cytisine-resistant [125I]epibatidine binding ([7]; cingulate cortex): 1.25 ± 0.13 fmol/mg | Cytisine-resistant [125I]epibatidine binding % change ([7]; cingulate cortex): 26.9% | Cytisine-resistant [125I]epibatidine binding ([7]; dentate gyrus (granular layer)): 1.15 ± 0.06 fmol/mg | Cytisine-resistant [125I]epibatidine binding % change ([7]; dentate gyrus (granular layer)): 17.3% | Cytisine-resistant [125I]epibatidine binding [7, 11]: 9.89 ± 0.66 fmol/mg | Cytisine-resistant [125I]epibatidine binding % change [7, 11]: -2.8% | Cytisine-resistant [125I]epibatidine binding ([7]; dorsomedial thalamic nucleus): 3.78 ± 0.50 fmol/mg | Cytisine-resistant [125I]epibatidine binding % change ([7]; dorsomedial thalamic nucleus): 5.3% | Cytisine-resistant [125I]epibatidine binding ([7]; fasciculus retroflexus): 63.47 ± 4.86 fmol/mg | Cytisine-resistant [125I]epibatidine binding % change ([7]; fasciculus retroflexus): 3.1% | Cytisine-resistant [125I]epibatidine binding ([7]; hippocampus (CA1-3)): 0.98 ± 0.06 fmol/mg | Cytisine-resistant [125I]epibatidine binding % change ([7]; hippocampus (CA1-3)): 20.2% | Cytisine-resistant [125I]epibatidine binding ([7]; inferior colliculus (central)): 4.00 ± 1.42 fmol/mg | Cytisine-resistant [125I]epibatidine binding % change ([7]; inferior colliculus (central)): 68.2% | Cytisine-resistant [125I]epibatidine binding ([7]; inferior colliculus (dorsal)): 10.17 ± 2.62 fmol/mg | Cytisine-resistant [125I]epibatidine binding % change ([7]; inferior colliculus (dorsal)): 67.7% | Cytisine-resistant [125I]epibatidine binding ([7]; inferior colliculus (external)): 2.55 ± 0.19 fmol/mg | Cytisine-resistant [125I]epibatidine binding % change ([7]; inferior colliculus (external)): 24.2% | Cytisine-resistant [125I]epibatidine binding ([7]; interpeduncular nucleus): 211.95 ± 31.83 fmol/mg | Cytisine-resistant [125I]epibatidine binding ([7]; medial geniculate nucleus): 4.43 ± 0.80 fmol/mg | Cytisine-resistant [125I]epibatidine binding % change ([7]; medial geniculate nucleus): 38.1% | Cytisine-resistant [125I]epibatidine binding ([7]; medial habenula): 282.84 ± 31.53 fmol/mg | Cytisine-resistant [125I]epibatidine binding % change ([7]; medial habenula): -13.5% | Cytisine-resistant [125I]epibatidine binding ([7]; nucleus accumbens): 1.95 ± 0.21 fmol/mg | Cytisine-resistant [125I]epibatidine binding % change ([7]; nucleus accumbens): 12.9% | Cytisine-resistant [125I]epibatidine binding ([7]; olfactory tubercle): 2.9 ± 0.5 fmol/mg | Cytisine-resistant [125I]epibatidine binding % change ([7]; olfactory tubercle): -17.1% | Cytisine-resistant [125I]epibatidine binding ([7]; optic tract): 1.75 ± 0.22 fmol/mg | Cytisine-resistant [125I]epibatidine binding % change ([7]; optic tract): 26.1% | Cytisine-resistant [125I]epibatidine binding ([7]; parietal cortex (layers 1-3)): 0.62 ± 0.06 fmol/mg | Cytisine-resistant [125I]epibatidine binding % change ([7]; parietal cortex (layers 1-3)): 24.6% | Cytisine-resistant [125I]epibatidine binding ([7]; parietal cortex (layers 4-6)): 1.29 ± 0.07 fmol/mg | Cytisine-resistant [125I]epibatidine binding % change ([7]; parietal cortex (layers 4-6)): 45.9% | Cytisine-resistant [125I]epibatidine binding ([7]; retrosplenial Cortex): 1.63 ± 0.11 fmol/mg | Cytisine-resistant [125I]epibatidine binding % change ([7]; retrosplenial Cortex): 35.8% | Cytisine-resistant [125I]epibatidine binding ([7]; subiculum): 1.89 ± 0.10 fmol/mg | Cytisine-resistant [125I]epibatidine binding ([7]; substantia nigra): 1.6 ± 0.2 fmol/mg | Cytisine-resistant [125I]epibatidine binding % change ([7]; substantia nigra): 6.7% | Cytisine-resistant [125I]epibatidine binding [7, 12]: 3.21 ± 0.14 fmol/mg | Cytisine-resistant [125I]epibatidine binding % change [7, 12]: 0.5% | Cytisine-resistant [125I]epibatidine binding [7, 13]: 11.25 ± 0.12 fmol/mg | Cytisine-resistant [125I]epibatidine binding % change [7, 13]: 10.8% | Cytisine-resistant [125I]epibatidine binding ([7]; ventral tegmental area): 3.4 ± 0.69 fmol/mg | Cytisine-resistant [125I]epibatidine binding % change ([7]; ventral tegmental area): 20.5% | Cytisine-resistant [125I]epibatidine binding ([7]; ventromedial thalamic nucleus): 3.29 ± 0.46 fmol/mg | Cytisine-resistant [125I]epibatidine binding % change ([7]; ventromedial thalamic nucleus): 13.4% | Cytisine-resistant [125I]epibatidine binding ([7]; zona incerta): 2.34 ± 0.22 fmol/mg | Ki [8]: 0.115 µM | Ki [9]: 0.0007 µM | EC50 [10]: 0.22 µM

From article PMC2735267 (Neuropharmacology, 2009)
